# KCNK9 inh: inhibitors of human KCNK9 two-pore domain potassium channel; Q9NPC2; actives 1.2% (n = 310,000); HEK293 KCNK9, FluxOR thallium flux fluorescence; active compounds read low; B-score at 10 µM;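 active = ratio B-score over 3 SD below the library mean, with starting fluorescence within 5 SD of its mean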;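 also: negative B-score means less thallium flux so channel inhibition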
# KCNQ1 inh: human KCNQ1 channel inhibition; P51787; CHO-K1 KCNQ1, FluxOR thallium flux fluorescence; active compounds read high; B-score at 10 µM; actives 1.3% (n = 310,000);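 active = compounds whose thallium flux B-score, printed positive for inhibition, exceeds three library SD while starting fluorescence stays within three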;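 also: channel opened by potassium depolarization with thallium stimulus after 20 min compound exposure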
# KCNQ1 pot: potentiators or activators of human KCNQ1 potassium channel | P51787 | CHO-K1 KCNQ1, thallium flux FluxOR fluorescence; active compounds read high | B-score at 10 µM | actives 0.35% (n = 310,000) | AID 2648;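 active = fluorescence ratio B-score, a plate-corrected score, at least three library SD, with initial intensity B-score within 5 SD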
#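 System: Stable KCNQ1 CHO-K1 line | Incubation: 90 min dye loading and 20 min compound exposure, both at room temperature | Measure: Ratio B score | Medium: Assay buffer for compound exposure, DMSO matched across wells | Compound dosing: Single-concentration screen | Probe or stimulus: K+/Tl+ depolarizing stimulus | Measured by: Kinetic FluxOR fluorescence, 10 s baseline plus 110 s post-stimulus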
# hERG rescue: hERG (human) protection from proarrhythmic block | Q12809 | CHO-hERG, FluxOR thallium flux, dofetilide IC70 present | activation (rescue from dofetilide block), less the hit threshold, % at 10 µM | actives 0.51% (n = 310,000);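 active = activation above the mean of controls blocked by dofetilide plus 5 SD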;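 also: thallium influx through hERG after potassium depolarization seen as dye fluorescence rise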
# Target sequence (Q12809 whole entry, looked up): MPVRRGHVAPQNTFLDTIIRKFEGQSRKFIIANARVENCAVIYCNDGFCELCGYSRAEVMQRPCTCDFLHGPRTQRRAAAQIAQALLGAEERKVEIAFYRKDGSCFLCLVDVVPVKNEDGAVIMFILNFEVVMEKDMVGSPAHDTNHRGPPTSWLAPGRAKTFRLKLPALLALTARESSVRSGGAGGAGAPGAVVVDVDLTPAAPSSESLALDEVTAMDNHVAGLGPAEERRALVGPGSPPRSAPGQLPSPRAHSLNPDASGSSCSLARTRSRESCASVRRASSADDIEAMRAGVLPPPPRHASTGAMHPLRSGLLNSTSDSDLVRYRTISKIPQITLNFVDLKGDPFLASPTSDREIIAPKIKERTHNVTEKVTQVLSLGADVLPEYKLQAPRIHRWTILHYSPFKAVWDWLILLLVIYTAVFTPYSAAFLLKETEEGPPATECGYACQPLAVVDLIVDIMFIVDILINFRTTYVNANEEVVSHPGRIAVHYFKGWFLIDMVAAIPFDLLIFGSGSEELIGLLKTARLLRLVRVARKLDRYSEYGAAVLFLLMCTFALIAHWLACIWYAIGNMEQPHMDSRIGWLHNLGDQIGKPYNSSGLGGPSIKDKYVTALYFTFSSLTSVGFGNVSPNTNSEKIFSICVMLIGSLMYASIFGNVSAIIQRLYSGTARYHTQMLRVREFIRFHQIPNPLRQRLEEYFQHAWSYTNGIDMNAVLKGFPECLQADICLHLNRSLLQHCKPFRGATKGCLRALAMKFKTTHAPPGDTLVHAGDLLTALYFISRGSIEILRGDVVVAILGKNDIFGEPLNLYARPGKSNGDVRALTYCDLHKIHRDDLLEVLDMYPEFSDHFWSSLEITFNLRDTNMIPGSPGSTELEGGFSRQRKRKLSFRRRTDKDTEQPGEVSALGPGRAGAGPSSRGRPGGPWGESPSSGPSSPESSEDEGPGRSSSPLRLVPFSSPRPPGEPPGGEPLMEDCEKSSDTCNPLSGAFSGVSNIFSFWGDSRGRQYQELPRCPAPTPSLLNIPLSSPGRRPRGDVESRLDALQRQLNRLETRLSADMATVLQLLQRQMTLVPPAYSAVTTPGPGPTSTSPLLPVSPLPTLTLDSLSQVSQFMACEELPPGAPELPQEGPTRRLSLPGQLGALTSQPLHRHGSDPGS
# KCNK3 block: human KCNK3 channel inhibition, primary screen. CHO-KCNK3 thallium flux, FluxOR fluorescence; active compounds read low. AID 602410. B-score at 10 µM. actives 0.84% (n = 340,000). O14649;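 active = B-score under library mean minus 4 SD, starting fluorescence ratio at most library mean plus 5 SD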;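 also: more negative B-score means stronger inhibition of thallium flux through KCNK3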
# KCNK3 confirm: human KCNK3 channel inhibition, confirmation assay; CHO-KCNK3 thallium flux, FluxOR fluorescence; 0% buffer, 100% carvedilol maximal block; shares compounds with KCNK3 block; AID 651638; actives 99% (n = 2,400); ratio percent of control, % at 10 µM;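 active = ratio percent of control, averaged over triplicates, above buffer control mean plus 5 SD, cut at about 64% in these data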;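 also: ratio is the fluorescence rise from min to max over baseline after thallium stimulus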
# KCNK3 noninduced: counter-screen for KCNK3 inhibitors: effect in non-induced cells; thallium flux ratio (lower = more inhibition) at 10 µM; actives 40% (n = 2,400); non-induced KCNK3 parental cells, FluxOR thallium flux; active compounds read low; AID 651747; shares compounds with KCNK3 block;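 active = thallium flux ratio, averaged over three wells, more than 5 SD below the buffer control mean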;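 also: host cells are CHO cells without KCNK3 induction; ratio is peak minus trough fluorescence over baseline then normalized to buffer controls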
# * hit, by the source's call; i = inactive; x = no result given. Shown are actives, neighbours in structure and some others; about 3.1% of the full set was active somewhere.
SMILES,KCNK9 inh,KCNQ1 inh,KCNQ1 pot,hERG rescue,KCNK3 block,KCNK3 confirm,KCNK3 noninduced
C=CCN(c1nc(C)cc(OC)n1)S(=O)(=O)c1ccccc1,i,i,i,-12,-9.2*,107*,i
CCC(C(=O)O/N=C(\N)c1ccc(Cl)cc1)c1ccccc1 (stereo not drawn),-6.6*,i,i,-5,-10*,108*,i
COc1nc(-c2ccccc2)ccc1-c1noc(-c2ccccc2)n1,i,i,i,-5,-12*,99*,i
COc1ccc(C)cc1S(=O)(=O)N1CCN(c2cccc(C(F)(F)F)c2)CC1,i,i,i,-7,-10*,103*,i
CN(C)c1ccc(N=Nc2ccccc2C(=O)OCC(=O)N2CCCC2)cc1,i,i,i,-6,i,x,x
CCCS(=O)(=O)c1c(S(=O)(=O)CCC)c2ccc(C(N)=O)cn2c1C(=O)c1ccc(F)cc1,-7.4*,i,i,-9,-12*,91*,i
CCOC(=O)N1CCN(C(=O)/C=C/c2c(C)nn(-c3ccc(F)cc3)c2Cl)CC1,i,i,i,-7,i,x,x
O=C(CCN1CCOCC1)NNC(=O)Nc1cccc([N+](=O)[O-])c1,i,i,i,-5,i,x,x
O=C(Nc1c(Cl)ccc2nsnc12)c1ccc([N+](=O)[O-])o1,i,i,i,-10,i,x,x
Cc1cc(-c2ccc(C)c(S(=O)(=O)N3CCN(c4ccc([N+](=O)[O-])cc4)CC3)c2)on1,i,i,i,-16,i,x,x
COc1ccc(-c2[nH]ncc2/C=N\NC(=O)c2cccs2)cc1OC,i,i,i,-20,i,x,x
NC(=O)COC(=O)c1c2c(nc3ccccc13)CCCC2,i,i,i,-14,i,x,x
Clc1cccc(-c2nc(NCCCN3CCOCC3)c3ccccc3n2)c1,i,i,i,-23,-9.4*,91*,0.15*
CCOC(=O)C1(CCc2ccccc2)CCN(Cc2ccn[nH]2)CC1,i,i,i,-2,i,x,x
Cc1noc(C)c1COc1ccccc1C(=O)NCc1ccccc1Cl,i,i,i,-12,-8.8*,105*,i
O=C(Nc1ccccc1)C1=C(O)CC(c2ccoc2)CC1=Nc1ccccc1 (stereo not drawn),i,i,i,-8,-8.8*,113*,0.16*
CCOC(=O)C(=N/O)/C(C)=N/NC(=O)C(=O)Nc1ccc(Cl)cc1,i,9*,i,-31,-11*,120*,i
Cc1ccc(S(=O)(=O)N2CCC(=O)N(C(CO)Cc3ccccc3)CC2)cc1 (stereo not drawn),i,i,i,-7,i,x,x
CN(CC(=O)Nc1ccccc1Br)C(=O)c1cccnc1Nc1cccc(C(F)(F)F)c1,i,i,i,-11,-12*,126*,0.13*
COc1cccc(OC)c1C(=O)Nc1ccc2c(c1)CCCN2S(=O)(=O)c1ccc(C)cc1,i,i,i,-5,i,x,x
COc1ccccc1C(C)Nc1nc(-c2cccnc2)nc2ccccc12 (stereo not drawn),i,i,i,-16,-11*,125*,i
CC(OC(=O)C1CCC1)C(=O)Nc1cc(Cl)cc(Cl)c1 (stereo not drawn),i,i,i,-12,-9*,96*,i
COc1ccc(N=CC2CCCCC2=O)c([N+](=O)[O-])c1 (stereo not drawn),x,x,x,x,i,x,x
Cc1onc(-c2ccc3c(c2)OCO3)c1-c1ccc2[nH]ccc2c1,i,i,i,-21,-9.5*,95*,i
Cc1cc(NC(=O)c2cc(C(C)C)on2)nn1Cc1ccc(Cl)cc1,i,i,i,-11,-9.5*,105*,i
SMILES,KCNK9 inh,KCNQ1 inh,KCNQ1 pot,hERG rescue,KCNK3 block,KCNK3 confirm,KCNK3 noninduced
CC1Sc2ccc(S(=O)(=O)N3CCC(C(=O)NCc4ccc(Cl)cc4)CC3)cc2NC1=O (stereo not drawn),i,i,i,-3,i,x,x
Cc1ccc(SCCNC(=O)c2ccc(C)c([N+](=O)[O-])c2)cc1,i,i,i,-15,i,x,x
CCOC(=O)Cc1csc(NC(=O)C(C)c2ccc([N+](=O)[O-])cc2)n1 (stereo not drawn),i,i,i,-4,i,x,x
O=S(=O)(N1CCCCC1)N1CCN(c2cc(Cl)ccc2Cl)CC1,i,i,i,-4,-9.2*,111*,i
CC(CNC(=S)Nc1cc(F)cc(F)c1)CSc1ccc(Cl)cc1 (stereo not drawn),i,9*,i,-15,-13*,117*,0.14*
CCc1ccc(-c2cc(C)no2)cc1S(=O)(=O)NCc1ccccc1OC,i,i,i,-10,-11*,98*,i
COc1ccccc1CO/N=C/c1cccn1-c1nccc(N(C)C)c1C#N,i,i,i,1,i,x,x
CCOC(=O)c1cc(-c2ccco2)nc2c1c(C)nn2-c1ccccc1,i,i,i,-6,-9.4*,93*,i
CCN(CC(=O)Nc1cccc(C#N)c1)CC(=O)Nc1cccc(OC)c1,i,i,i,-17,-9.7*,90*,i
Cc1cccc(NC(=O)COC(=O)c2ccc(C)c(S(=O)(=O)N3CCCCC3)c2)c1,x,x,x,x,-12*,97*,i
O=C1C(Cl)=C(N2CCOCC2)C(=O)N1c1cccc(C(F)(F)F)c1,i,i,i,-6,i,x,x
Cn1nnnc1SCc1ccc(F)cc1,i,i,i,-8,i,x,x
COc1ccc(S(=O)(=O)N2CCN(CC(=O)Nc3c(C)n[nH]c3C)CC2)cc1OC,x,x,x,x,i,x,x
CCOC(=O)N1CCN(c2nc3ccc(C(=O)c4ccccc4)cc3n3cnnc23)CC1,i,i,i,-10,-11*,83*,i
O=C(N/N=C\c1ccc(Cl)cc1Cl)c1sccc1-n1cccc1,i,i,i,-2,-9.4*,93*,i
N#Cc1ccccc1S(=O)(=O)N1CCN(C(=O)Cc2coc3cc(O)ccc23)CC1,x,x,x,x,-12*,0,i
COc1ccc(C)cc1NC(=O)c1cc2ccccc2cc1OCC(=O)NCc1ccco1,i,i,i,0,-14*,109*,i
CCCN(CC(=O)Nc1ccc(NC(C)=O)cc1)CC(=O)Nc1ccc(F)c(F)c1F,i,i,i,-16,i,x,x
Cc1ccc(C(=O)Nc2cccc(NC(=O)c3cccs3)c2)c(C)c1,-7*,i,i,-3,-11*,85*,i
CN(C)CCN=Cc1c(O)n(Cc2ccccc2)c(=O)c2ccccc12,i,i,i,-9,i,x,x
